Test [1] in a line: Inhibition of PBP6 in penicillin-resistant Enterococcus faecium D63r membranes assessed as inhibition of fluorescent ampicillin binding after 20 mins at 37 degC. In short, it runs like this:
(§1)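 Competition assay on purified membrane preparations (300 μg protein). Membranes preincubated 20 min at 37°C with increasing β-lactam concentrations, then 1 h at 37°C with saturating 25 μM fluorescent ampicillin. Proteins resolved by SDS-PAGE and fluorography. IC50 is the concentration inhibiting 50% of fluorescent ampicillin labelling relative to a drug-free control.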

Test [2] is described as follows: Inhibition of PBP4 in penicillin-resistant Enterococcus faecium D63r membranes assessed as inhibition of fluorescent ampicillin binding after 20 mins at 37 degC. In a few lines:
as §1

A short description of test [3]: Inhibition of PBP2 in penicillin-resistant Enterococcus faecium D63r membranes assessed as inhibition of fluorescent ampicillin binding after 20 mins at 37 degC. In a few lines: as §1
Test [4] deals with Enterococcus faecium. The test is described as follows: Antimicrobial activity against penicillin-resistant Enterococcus faecium D63r by microdilution method. The format is functional. On the technique in general: In broth dilution the organism is exposed to a series of concentrations in liquid medium.
The nature of test [5]: Inhibition of PBP5 in penicillin-resistant Enterococcus faecium D63r membranes assessed as inhibition of fluorescent ampicillin binding after 20 mins at 37 degC. In short, it runs like this:
as §1

The nature of test [6]: Inhibition of PBP1 in penicillin-resistant Enterococcus faecium D63r membranes assessed as inhibition of fluorescent ampicillin binding after 20 mins at 37 degC. In a few lines:
as §1

Test [7] in a line: Inhibition of PBP3 in penicillin-resistant Enterococcus faecium D63r membranes assessed as inhibition of fluorescent ampicillin binding after 20 mins at 37 degC. In short, it runs like this: as §1
The test system of test [8] is Enterococcus faecium. The test is described as follows: Antimicrobial activity against Enterococcus faecium D63 by microdilution method. The format is functional.
Test [9] concerns Enterococcus faecium. The test is described as follows: Inhibition of Enterococcus faecium low-affinity PBP5fm assessed as rate constant for enzyme acylation by spectrophotometry. In short, it runs like this: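 Soluble PBP 5fm (N-terminal membrane anchor removed), overproduced and purified without molecular sieve step. β-lactam ring opening followed at 319 nm, 30°C, 10 mM phosphate pH 7.0, 10 μM enzyme, across drug concentrations. Pseudo-first-order ka fitted from absorbance traces. k+2/K taken from slope of ka versus concentration.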

The test system of test [10] is Enterococcus faecium. Briefly: Antimicrobial activity against penicillin-resistant Enterococcus faecium D63r assessed as bacterial killing at 4 times MIC by time kill curve method. The format is functional, organism-based.
In test [11] the test system is Enterococcus faecium. Briefly: Antimicrobial activity against Enterococcus faecium D63 assessed as bacterial killing at 4 times MIC by time kill curve method. In kind it is functional, organism-based. In short, it runs like this: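 Survivors counted at 0, 4 and 24 h of incubation at 37°C by plating serial dilutions (at least 10-fold, to limit carryover).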
Test [12] can be described thus: Inhibition of PBP2 in wild type Enterococcus faecium D63 membranes assessed as inhibition of fluorescent ampicillin binding after 20 mins at 37 degC. In short, it runs like this:
as §1

Another test concerns Staphylococcus aureus. The test is described as follows: Inhibition of Staphylococcus aureus PBP2a assessed as rate constant for enzyme acylation by spectrophotometry.
Test [13] in a line: Inhibition of PBP3 in wild type Enterococcus faecium D63 membranes assessed as inhibition of fluorescent ampicillin binding after 20 mins at 37 degC.
Test [14] in a line: Inhibition of PBP6 in wild type Enterococcus faecium D63 membranes assessed as inhibition of fluorescent ampicillin binding after 20 mins at 37 degC. In a few lines:
as §1

The nature of test [15]: Inhibition of PBP5 in wild type Enterococcus faecium D63 membranes assessed as inhibition of fluorescent ampicillin binding after 20 mins at 37 degC. In short, it runs like this:
as §1

The nature of test [16]: Inhibition of PBP1 in wild type Enterococcus faecium D63 membranes assessed as inhibition of fluorescent ampicillin binding after 20 mins at 37 degC.
Test [17] can be described thus: Inhibition of PBP4 in wild type Enterococcus faecium D63 membranes assessed as inhibition of fluorescent ampicillin binding after 20 mins at 37 degC.

The results in this text go back to ChEMBL document CHEMBL1240353 (Antimicrob Agents Chemother, 2010).

One may read the IC50 as the concentration at which inhibition is half-maximal. A word on the MIC: it is the lowest concentration that inhibits growth of the organism.

Values after ≈ are worked out from the molar mass of the structure shown. Active and inactive are the calls of the source. The calls are words filed in the database; no cut-off is given here. Bounds are passed on as bounds.

As to `CO/N=C(\C(=O)N[C@@H]1C(=O)N2C(C(=O)[O-])=C(C[N+]3(C)CCCC3)CS[C@H]12)c1csc(N)n1`, the IC50 in [1] is more than 50 µg/mL; in [2], more than 200 µg/mL; in test [3], 0.6 µg/mL (≈ 1.25 µM); in test [5], more than 200 µg/mL; in test [6] it was 1.7 µg/mL (≈ 3.54 µM); in test [7], 0.5 µg/mL (≈ 1.04 µM). For the same compound, the MIC against Enterococcus faecium [4] was more than 100 µg/mL.

For `CC1(C)S[C@@H]2[C@H](NC(=O)[C@H](N)c3ccccc3)C(=O)N2[C@H]1C(=O)O` [AMPICILLIN], the minimal inhibitory concentration (MIC) against Enterococcus faecium [4] came to 125 µg/mL (≈ 358 µM); in the test with Enterococcus faecium [8], 15 µg/mL (≈ 42.9 µM).

In the case of `CC(C)(O/N=C(\C(=O)N[C@@H]1C(=O)N2C(C(=O)[O-])=C(C[n+]3ccccc3)CS[C@H]12)c1csc(N)n1)C(=O)O` [CEFTAZIDIME], the IC50 is more than 50 µg/mL in test [1]; more than 200 µg/mL in [2]; 0.5 µg/mL (≈ 0.915 µM) in test [3]; more than 200 µg/mL in test [5]; 0.9 µg/mL (≈ 1.65 µM) in [6]; 0.04 µg/mL (≈ 0.0732 µM) in test [7]. Also, the minimal inhibitory concentration (MIC) against Enterococcus faecium [4] is more than 100 µg/mL.

`Nc1nc(/C(=N/O)C(=O)N[C@@H]2C(=O)N3C(C(=O)O)=C(/C=C4\CCN([C@@H]5CCNC5)C4=O)CS[C@H]23)ns1` [CEFTOBIPROLE]: the INH in the test on Enterococcus faecium [9] worked out at 110 M⁻¹ s⁻¹; in the test on Staphylococcus aureus it was 8900 M⁻¹ s⁻¹. The inhibition result in the test with Enterococcus faecium [10] and in the test on Enterococcus faecium [11] was “Active” in each case. Moreover, the IC50 was 1.8 µg/mL (≈ 3.37 µM) in [2]; 0.2 µg/mL (≈ 0.374 µM) in test [12]; 0.2 µg/mL (≈ 0.374 µM) in test [3]; 0.6 µg/mL (≈ 1.12 µM) in test [13]; more than 16 µg/mL in test [14]; 1 µg/mL (≈ 1.87 µM) in test [5]. Moreover, the half-inhibitory concentration (IC50) in test [15] was determined as 0.7 µg/mL (≈ 1.31 µM); in [6] it was 0.7 µg/mL (≈ 1.31 µM); in [16], 0.6 µg/mL (≈ 1.12 µM); in test [7], 0.5 µg/mL (≈ 0.935 µM); in [17], 1.5 µg/mL (≈ 2.81 µM). In addition, the MIC in the test with Enterococcus faecium [4] stood at 8 µg/mL (≈ 15 µM); against Enterococcus faecium [8] it was 2 µg/mL (≈ 3.74 µM).

With `CC1(C)S[C@@H]2[C@H](NC(=O)Cc3ccccc3)C(=O)N2[C@H]1C(=O)O` [PENICILLIN G], the INH with Enterococcus faecium [9] stood at 15 M⁻¹ s⁻¹. Also, the concentration for half-maximal inhibition (IC50) amounted to 2 µg/mL (≈ 5.98 µM) in test [1]; 8 µg/mL (≈ 23.9 µM) in [2]; 0.1 µg/mL (≈ 0.299 µM) in test [12]; 0.06 µg/mL (≈ 0.179 µM) in test [3]; 1.3 µg/mL (≈ 3.89 µM) in [13]; 1.5 µg/mL (≈ 4.49 µM) in test [14]. The half-maximal inhibitory concentration (IC50) was determined as 55 µg/mL (≈ 164 µM) in test [5]; 75 µg/mL (≈ 224 µM) in test [15]; 1.6 µg/mL (≈ 4.78 µM) in [6]; 0.9 µg/mL (≈ 2.69 µM) in [16]; 0.6 µg/mL (≈ 1.79 µM) in test [7]; 10 µg/mL (≈ 29.9 µM) in test [17]. Besides, the inhibition result with Enterococcus faecium [10] and in the test with Enterococcus faecium [11] was “Active” in each case. In addition, the minimum inhibitory concentration (MIC) was found to be 70 µg/mL (≈ 209 µM) against Enterococcus faecium [4] and 5 µg/mL (≈ 15 µM) in the test on Enterococcus faecium [8].
